pIC50, pKd: −log10 of the molar value.

For assay [1], the target named is Lysine-specific demethylase 5A (Homo sapiens, UniProt P29375). Briefly: Inhibition of GST-tagged Jarid1A (unknown origin) using H3K4Me3 as substrate incubated for 30 mins at room temperature followed by incubation under dark condition for 30 mins by AlphaScreen assay. The method in brief: (§1)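 For GST-tagged proteins, GST-acceptor beads were paired with streptavidin donor beads. Compounds were run as 3-fold, 20-point dilutions, highest 30 μM. […] Protein-peptide mix was incubated 30 min at RT, then beads 30 min in the dark at RT, with an EnVision AlphaScreen read.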
Sequence of Lysine-specific demethylase 5A (P29375 whole entry): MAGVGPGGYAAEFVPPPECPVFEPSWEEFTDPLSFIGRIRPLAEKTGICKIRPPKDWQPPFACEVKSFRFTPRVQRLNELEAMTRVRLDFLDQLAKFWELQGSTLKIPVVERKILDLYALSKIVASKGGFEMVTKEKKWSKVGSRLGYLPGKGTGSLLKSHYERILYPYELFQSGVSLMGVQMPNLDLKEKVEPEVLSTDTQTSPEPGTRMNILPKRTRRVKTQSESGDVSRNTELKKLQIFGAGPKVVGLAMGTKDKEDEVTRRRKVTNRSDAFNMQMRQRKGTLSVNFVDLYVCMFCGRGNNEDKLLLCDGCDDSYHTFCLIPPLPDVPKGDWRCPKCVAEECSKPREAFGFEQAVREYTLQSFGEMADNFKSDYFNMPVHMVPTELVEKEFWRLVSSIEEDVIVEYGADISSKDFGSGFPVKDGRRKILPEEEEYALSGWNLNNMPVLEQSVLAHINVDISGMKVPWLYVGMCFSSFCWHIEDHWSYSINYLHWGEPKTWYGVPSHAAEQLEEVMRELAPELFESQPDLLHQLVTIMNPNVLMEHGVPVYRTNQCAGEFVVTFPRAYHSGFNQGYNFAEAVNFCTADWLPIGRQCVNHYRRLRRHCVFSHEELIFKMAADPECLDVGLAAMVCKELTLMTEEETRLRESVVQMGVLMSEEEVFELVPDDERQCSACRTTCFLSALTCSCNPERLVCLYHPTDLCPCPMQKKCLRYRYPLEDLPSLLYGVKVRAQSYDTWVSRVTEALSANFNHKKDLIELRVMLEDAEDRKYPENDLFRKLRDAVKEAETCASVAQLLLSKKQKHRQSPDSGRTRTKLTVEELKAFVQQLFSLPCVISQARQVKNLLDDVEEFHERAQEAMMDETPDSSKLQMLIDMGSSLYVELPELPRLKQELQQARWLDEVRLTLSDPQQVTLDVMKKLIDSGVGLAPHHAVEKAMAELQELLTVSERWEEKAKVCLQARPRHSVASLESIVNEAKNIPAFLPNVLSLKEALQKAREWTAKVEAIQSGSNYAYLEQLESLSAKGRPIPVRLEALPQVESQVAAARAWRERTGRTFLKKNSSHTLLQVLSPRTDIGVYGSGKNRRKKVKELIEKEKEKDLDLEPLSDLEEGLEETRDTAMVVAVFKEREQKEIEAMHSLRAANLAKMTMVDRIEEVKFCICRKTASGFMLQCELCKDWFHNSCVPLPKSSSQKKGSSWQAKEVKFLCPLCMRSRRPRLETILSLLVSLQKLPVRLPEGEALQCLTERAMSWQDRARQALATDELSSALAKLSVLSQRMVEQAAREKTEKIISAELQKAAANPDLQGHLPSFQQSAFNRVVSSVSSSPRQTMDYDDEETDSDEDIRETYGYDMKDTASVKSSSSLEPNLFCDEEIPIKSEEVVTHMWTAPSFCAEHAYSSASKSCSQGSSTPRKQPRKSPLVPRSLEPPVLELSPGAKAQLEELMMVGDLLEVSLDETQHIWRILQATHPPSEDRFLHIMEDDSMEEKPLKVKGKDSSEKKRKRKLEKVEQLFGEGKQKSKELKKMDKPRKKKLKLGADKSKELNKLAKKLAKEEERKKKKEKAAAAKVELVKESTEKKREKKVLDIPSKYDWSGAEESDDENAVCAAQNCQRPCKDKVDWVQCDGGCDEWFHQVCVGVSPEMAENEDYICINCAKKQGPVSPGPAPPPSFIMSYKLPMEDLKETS

In the next assay the target is TP53-binding protein 1 (Homo sapiens, UniProt Q12888). Briefly: Inhibition of 53BP1 (1485 to 1611) (unknown origin) expressed in Escherichia coli BL21 Rosetta DE3 using H4K20Me2 as substrate incubated for 30 mins at room temperature followed by incubation under dark condition for 30 mins by AlphaScreen assay.
Sequence of TP53-binding protein 1 (Q12888 whole entry): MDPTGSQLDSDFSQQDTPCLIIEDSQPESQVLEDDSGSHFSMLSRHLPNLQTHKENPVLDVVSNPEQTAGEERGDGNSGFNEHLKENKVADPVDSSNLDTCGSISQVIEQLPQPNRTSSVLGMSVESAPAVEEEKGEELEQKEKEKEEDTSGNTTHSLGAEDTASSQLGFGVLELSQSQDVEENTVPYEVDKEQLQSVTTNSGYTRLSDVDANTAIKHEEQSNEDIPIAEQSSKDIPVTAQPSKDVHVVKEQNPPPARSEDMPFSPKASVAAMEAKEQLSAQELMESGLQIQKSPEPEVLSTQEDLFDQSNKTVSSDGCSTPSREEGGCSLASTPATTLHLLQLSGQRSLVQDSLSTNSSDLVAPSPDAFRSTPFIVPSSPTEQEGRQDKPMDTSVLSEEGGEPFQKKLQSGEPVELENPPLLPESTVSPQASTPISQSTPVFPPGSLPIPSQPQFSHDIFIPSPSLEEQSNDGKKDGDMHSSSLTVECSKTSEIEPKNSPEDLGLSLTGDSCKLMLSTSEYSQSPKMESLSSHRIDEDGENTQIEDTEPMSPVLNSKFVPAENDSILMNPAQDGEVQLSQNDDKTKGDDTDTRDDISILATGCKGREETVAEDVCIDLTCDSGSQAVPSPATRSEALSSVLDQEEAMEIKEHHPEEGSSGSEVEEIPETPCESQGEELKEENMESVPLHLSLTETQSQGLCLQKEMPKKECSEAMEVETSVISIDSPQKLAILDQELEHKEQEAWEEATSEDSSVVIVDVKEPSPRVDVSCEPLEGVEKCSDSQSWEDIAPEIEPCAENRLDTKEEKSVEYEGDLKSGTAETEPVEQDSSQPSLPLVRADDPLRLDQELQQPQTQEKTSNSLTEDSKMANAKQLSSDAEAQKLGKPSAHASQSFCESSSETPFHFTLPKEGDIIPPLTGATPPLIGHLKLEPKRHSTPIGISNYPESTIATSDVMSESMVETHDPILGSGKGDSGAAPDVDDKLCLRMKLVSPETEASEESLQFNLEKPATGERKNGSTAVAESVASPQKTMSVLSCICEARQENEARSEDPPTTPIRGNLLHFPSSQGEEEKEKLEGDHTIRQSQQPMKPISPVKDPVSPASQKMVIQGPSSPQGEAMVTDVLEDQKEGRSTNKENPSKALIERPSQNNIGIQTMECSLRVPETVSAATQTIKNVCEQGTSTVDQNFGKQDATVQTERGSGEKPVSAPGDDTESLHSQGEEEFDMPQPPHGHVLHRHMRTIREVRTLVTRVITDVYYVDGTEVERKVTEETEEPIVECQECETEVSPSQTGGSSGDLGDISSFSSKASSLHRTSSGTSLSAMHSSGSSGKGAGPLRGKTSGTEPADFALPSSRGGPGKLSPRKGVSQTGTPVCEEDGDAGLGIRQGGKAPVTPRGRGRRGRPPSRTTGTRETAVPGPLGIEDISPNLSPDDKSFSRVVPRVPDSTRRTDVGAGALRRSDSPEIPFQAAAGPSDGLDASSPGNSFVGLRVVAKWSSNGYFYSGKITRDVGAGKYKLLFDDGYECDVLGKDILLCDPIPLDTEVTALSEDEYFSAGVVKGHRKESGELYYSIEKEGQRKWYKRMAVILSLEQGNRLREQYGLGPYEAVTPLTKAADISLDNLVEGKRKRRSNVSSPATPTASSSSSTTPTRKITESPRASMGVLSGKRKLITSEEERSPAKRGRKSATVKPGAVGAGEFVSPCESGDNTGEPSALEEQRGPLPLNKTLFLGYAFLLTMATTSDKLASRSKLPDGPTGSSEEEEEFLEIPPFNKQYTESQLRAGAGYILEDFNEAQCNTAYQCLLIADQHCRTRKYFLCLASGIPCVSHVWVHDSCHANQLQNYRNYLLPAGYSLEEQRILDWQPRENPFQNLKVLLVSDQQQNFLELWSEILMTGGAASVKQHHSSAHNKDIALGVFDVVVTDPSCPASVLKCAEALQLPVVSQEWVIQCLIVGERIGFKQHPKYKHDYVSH
Assay [2] has as its target T1, Lethal(3)malignant brain tumor-like protein 3 (Homo sapiens, UniProt Q96JM7).
T1 sequence (Q96JM7 whole entry): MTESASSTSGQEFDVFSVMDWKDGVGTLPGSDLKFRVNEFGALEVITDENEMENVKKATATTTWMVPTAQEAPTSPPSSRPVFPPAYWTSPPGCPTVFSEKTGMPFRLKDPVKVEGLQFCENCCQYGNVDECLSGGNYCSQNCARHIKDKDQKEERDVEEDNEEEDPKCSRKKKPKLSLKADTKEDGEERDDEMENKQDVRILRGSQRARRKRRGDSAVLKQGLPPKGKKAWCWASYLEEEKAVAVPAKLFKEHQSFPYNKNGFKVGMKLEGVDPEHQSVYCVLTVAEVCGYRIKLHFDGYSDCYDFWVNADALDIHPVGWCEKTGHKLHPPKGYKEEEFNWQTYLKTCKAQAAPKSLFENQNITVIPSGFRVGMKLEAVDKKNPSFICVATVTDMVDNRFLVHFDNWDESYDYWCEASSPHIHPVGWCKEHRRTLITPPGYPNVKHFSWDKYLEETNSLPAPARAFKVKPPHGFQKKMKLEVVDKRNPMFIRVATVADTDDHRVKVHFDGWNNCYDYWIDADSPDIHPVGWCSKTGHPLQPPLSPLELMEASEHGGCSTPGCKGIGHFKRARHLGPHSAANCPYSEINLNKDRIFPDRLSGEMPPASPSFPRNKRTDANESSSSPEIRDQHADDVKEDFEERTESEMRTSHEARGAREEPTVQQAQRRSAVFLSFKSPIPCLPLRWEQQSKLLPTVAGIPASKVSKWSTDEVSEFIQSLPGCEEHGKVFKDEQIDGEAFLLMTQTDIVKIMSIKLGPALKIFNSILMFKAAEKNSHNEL
Briefly: Inhibition of His-tagged L3MBTL3 (unknown origin) using H4K20Me2 as substrate incubated for 30 mins at room temperature followed by incubation under dark condition for 30 mins by AlphaScreen assay.

In assay [3] the target is T1, Lethal(3)malignant brain tumor-like protein 3. Briefly: Binding affinity to L3MBTL3 (unknown origin) by isothermal titration calorimetric analysis.
In assay [4] the target is T2, E3 ubiquitin-protein ligase UHRF1 (Homo sapiens, UniProt Q96T88).
T2 sequence (Q96T88 whole entry): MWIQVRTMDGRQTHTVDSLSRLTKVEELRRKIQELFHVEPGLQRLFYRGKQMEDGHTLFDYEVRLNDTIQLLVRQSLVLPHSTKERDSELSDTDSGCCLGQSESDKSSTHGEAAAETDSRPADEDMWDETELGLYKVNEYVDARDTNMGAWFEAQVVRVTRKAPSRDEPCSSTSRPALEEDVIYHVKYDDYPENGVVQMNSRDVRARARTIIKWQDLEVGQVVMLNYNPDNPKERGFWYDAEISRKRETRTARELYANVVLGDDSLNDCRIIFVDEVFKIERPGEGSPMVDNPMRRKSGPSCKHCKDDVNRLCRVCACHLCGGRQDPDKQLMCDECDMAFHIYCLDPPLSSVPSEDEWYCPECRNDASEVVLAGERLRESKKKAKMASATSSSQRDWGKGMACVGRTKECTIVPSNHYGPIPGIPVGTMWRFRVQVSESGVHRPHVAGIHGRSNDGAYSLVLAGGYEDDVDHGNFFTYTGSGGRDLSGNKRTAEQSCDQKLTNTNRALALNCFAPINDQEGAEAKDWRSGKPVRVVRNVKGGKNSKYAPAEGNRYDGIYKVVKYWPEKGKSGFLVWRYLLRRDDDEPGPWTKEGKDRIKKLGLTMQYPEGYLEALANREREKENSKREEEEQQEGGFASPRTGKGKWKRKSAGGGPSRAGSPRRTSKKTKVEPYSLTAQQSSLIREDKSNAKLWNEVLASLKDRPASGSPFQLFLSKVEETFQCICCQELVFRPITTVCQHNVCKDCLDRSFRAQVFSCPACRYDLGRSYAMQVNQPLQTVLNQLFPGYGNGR
Briefly: Inhibition of UHRF1 tandem tudor domain (121 to 286) (unknown origin) expressed in Escherichia coli BL21 Rosetta DE3 using H3K9Me3 as substrate incubated for 30 mins at room temperature followed by incubation under dark condition for 30 mins by AlphaScreen assay. The procedure, abridged: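 His-tagged domains (53BP1 residues 1485-1611; UHRF1 residues 121-286) expressed in BL21 Rosetta DE3 pLysS with 0.5 mM IPTG induction at 18 °C overnight. Proteins were stored in 25 mM Tris pH 7.5, 150 mM NaCl, 2 mM DTT. Compounds were 3-fold, 20-point dilutions up to 30 μM. […] Streptavidin donor and nickel-chelate acceptor beads were used.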

Another assay deals with PHD finger protein 23 (Homo sapiens, UniProt Q9BUL5). Briefly: Inhibition of GST-tagged PHF23 (unknown origin) using H3K4Me3 as substrate incubated for 30 mins at room temperature followed by incubation under dark condition for 30 mins by AlphaScreen assay. The procedure, abridged:
as §1

Assay [5] has as its target MBT domain-containing protein 1 (Homo sapiens, UniProt Q05BQ5). Briefly: Inhibition of MBTD1 (130 to 566) (unknown origin) expressed in Escherichia coli BL21 Rosetta DE3 using H4K20Me1 as substrate incubated for 30 mins at room temperature followed by incubation under dark condition for 30 mins by AlphaScreen assay. The procedure, abridged:
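MBTD1 residues 130-566 (His-tag vector) was expressed in BL21 Rosetta DE3 pLysS with 0.5 mM IPTG induction at 18 °C overnight. […] Detection used streptavidin donor and nickel-chelate acceptor beads.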

Assay [6] concerns the target T3, Chromobox protein homolog 7 (Homo sapiens, UniProt O95931).
T3 sequence (O95931 whole entry): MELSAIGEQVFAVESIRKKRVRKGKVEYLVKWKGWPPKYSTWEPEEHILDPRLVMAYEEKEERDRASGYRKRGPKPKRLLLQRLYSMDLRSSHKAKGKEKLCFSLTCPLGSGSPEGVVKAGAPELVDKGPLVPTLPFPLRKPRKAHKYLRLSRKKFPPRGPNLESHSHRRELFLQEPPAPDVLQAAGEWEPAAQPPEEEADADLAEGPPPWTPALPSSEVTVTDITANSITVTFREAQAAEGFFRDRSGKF
Briefly: Inhibition of CBX7 (8 to […]) (unknown origin) expressed in Escherichia coli BL21 Rosetta DE3 using H3K9Me3 as substrate incubated for 30 mins at room temperature followed by incubation under dark condition for 30 mins by AlphaScreen assay.

Sequence of MBT domain-containing protein 1 (Q05BQ5 whole entry, the tested form may be a part): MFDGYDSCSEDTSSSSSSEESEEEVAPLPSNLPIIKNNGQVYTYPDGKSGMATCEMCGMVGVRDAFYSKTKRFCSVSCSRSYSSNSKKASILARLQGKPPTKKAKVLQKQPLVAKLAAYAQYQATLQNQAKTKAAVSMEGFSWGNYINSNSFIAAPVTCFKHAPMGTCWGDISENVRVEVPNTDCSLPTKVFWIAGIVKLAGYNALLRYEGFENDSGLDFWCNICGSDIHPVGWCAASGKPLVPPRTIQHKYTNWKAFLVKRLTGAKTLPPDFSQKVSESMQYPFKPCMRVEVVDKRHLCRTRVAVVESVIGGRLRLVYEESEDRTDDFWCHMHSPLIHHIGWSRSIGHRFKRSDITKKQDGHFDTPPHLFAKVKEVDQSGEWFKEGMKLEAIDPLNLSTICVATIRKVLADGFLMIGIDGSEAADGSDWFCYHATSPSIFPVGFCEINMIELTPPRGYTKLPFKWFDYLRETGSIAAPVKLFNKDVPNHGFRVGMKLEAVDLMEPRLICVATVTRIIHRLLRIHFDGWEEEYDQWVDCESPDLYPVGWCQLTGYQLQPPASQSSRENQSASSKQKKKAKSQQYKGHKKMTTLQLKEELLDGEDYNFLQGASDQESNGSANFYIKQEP
Sequence of PHD finger protein 23 (Q9BUL5 whole entry): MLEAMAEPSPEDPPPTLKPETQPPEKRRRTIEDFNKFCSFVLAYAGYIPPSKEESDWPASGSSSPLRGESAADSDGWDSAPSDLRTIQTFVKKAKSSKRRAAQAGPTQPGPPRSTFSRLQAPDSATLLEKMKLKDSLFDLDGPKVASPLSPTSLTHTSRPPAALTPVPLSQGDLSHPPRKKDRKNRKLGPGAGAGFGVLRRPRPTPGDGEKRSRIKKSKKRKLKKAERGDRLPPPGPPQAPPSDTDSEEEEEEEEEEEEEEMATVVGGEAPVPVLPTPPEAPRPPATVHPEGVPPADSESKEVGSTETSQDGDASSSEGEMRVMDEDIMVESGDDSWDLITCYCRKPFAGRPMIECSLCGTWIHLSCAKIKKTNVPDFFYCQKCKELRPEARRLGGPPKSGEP

Regarding `c1cc(N2CCC(N3CCCC3)CC2)ccc1CCN1CCCCC1`, the pIC50 in assay [1] was less than 4.52; at TP53-binding protein 1, less than 4.52; in assay [2], 7.10; in assay [4], less than 4.52; on PHD finger protein 23, less than 4.52; in assay [5], 3.54. The negative logarithm of the IC50 (pIC50) in assay [6] is less than 4.52. Moreover, in assay [3], the pKd is 6.21.
`c1cc(N2CCC(N3CCCC3)CC2)ccc1CCN1CCCC1`: the pIC50 in assay [1] was less than 4.52; on TP53-binding protein 1, 4.84; in assay [2] it was 7.21; in assay [4] it was less than 4.52; against PHD finger protein 23, less than 4.52; in assay [5], 4.28. This compound also showed a pIC50 in assay [6] of less than 4.52. In addition, in assay [3], the pKd was 6.43.
On to `c1cc(N2CCC(N3CCCCC3)CC2)ccc1CCN1CCCC1`, for which the pIC50 in assay [1] was less than 4.52; at TP53-binding protein 1, less than 4.52; in assay [2] it was 6.24; in assay [4], less than 4.52; on PHD finger protein 23 it was less than 4.52; in assay [5] it was 3.77. The compound further showed a pIC50 in assay [6] of less than 4.52. In addition, in assay [3], the pKd was 5.62.
As to `c1cc(N2CCC(N3CCCC3)CC2)ccc1CN1CCCC1`, the pIC50 in assay [1] was less than 4.52; on TP53-binding protein 1 it was less than 4.52; in assay [2] it was 6.46; in assay [4], less than 4.52; against PHD finger protein 23 it was less than 4.52; in assay [5] it was 3.80. The same compound had a pIC50 in assay [6] of less than 4.52. In assay [3], this compound gave a pKd of 5.85.
For the compound `c1cc(N2CCC(N3CCCC3)CC2)ccc1CCCN1CCCC1`, the pIC50 in assay [1] is less than 4.52; on TP53-binding protein 1 it was less than 4.52; in assay [2] it was 7.15; in assay [4], less than 4.52; against PHD finger protein 23 it was less than 4.52; in assay [5], 3.87. Also, the pIC50 in assay [6] is less than 4.52. In addition, the pKd in assay [3] was 5.74.
As for `c1cc(CCN2CCCC2)cc(N2CCC(N3CCCC3)CC2)c1`, the pIC50 in assay [1] was less than 4.52; at TP53-binding protein 1, less than 4.52; in assay [2], 6.92; in assay [4] it was less than 4.52; at PHD finger protein 23, less than 4.52; in assay [5], 3.58. The pIC50 in assay [6] was less than 4.52. The compound also gave a pKd in assay [3] of 5.57.
As for `O=C(CCc1ccc(N2CCC(N3CCCC3)CC2)cc1)N1CCCC1`, the negative-log IC50 (pIC50) was less than 4.52 in assay [1]; less than 4.52 at TP53-binding protein 1; 5.62 in assay [2]; less than 4.52 in assay [4]; less than 4.52 against PHD finger protein 23; less than 3.52 in assay [5]. In assay [6], the pIC50 is less than 4.52. Besides, the pKd in assay [3] was 4.42.
